Assay outcomes (PubChem BioAssay)
Most compounds without a hit are left out; they make up all but 4.9% or so of the library.
STAT1 inh = inhibitors of IFN-gamma induced STAT1 signaling; NIH 3T3 STAT1-luciferase reporter, luminescence; inhibition, % at 5.5 µM; hit rate 0.35% among 200,000;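 active = inhibition above a set limit, the mean inhibition across all tested compounds plus 3 SD, cut at about 34% in these data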;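 note: 0% = IFN-gamma with DMSO and 100% = IFN-gamma with 300 µM nifuroxazide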
APP 5'UTR act = activates APP 5'UTR luciferase reporter. SH-SY5Y APP 5'UTR luciferase reporter, luminescence; zero percent = DMSO vehicle wells. hit rate 1% among 190,000. activation, % at 2 µM. AID 1276;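 active = activation above a set limit, based on mean plus 3 SD of controls, cut at about 140% in these data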
STAT3 act-1 = STAT3 signaling activation; U3A cells, IL-6 STAT3-luciferase reporter, luminescence; 100% = signal with IL-6 EC80 alone; AID 871; hit rate 0.91% among 190,000; activation (% of control), % at 5.6 µM;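 active = activation above the screen-wide mean of compound activation plus 3 SD, cut at about 130% in these data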;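 note: 0% = background luminescence of wells with medium and substrate only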
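Material: STAT3-luciferase reporter U3A cells. Controls: IL-6-treated wells, 100% activation. Read-out: % activation versus median of IL-6-stimulated wells. Probe or stimulus: IL-6 stimulus at 33 ng/mL final. Timing: compound 1 h, then IL-6 6 h at 37 °C. Signal: reporter luminescence signal.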
NF-kB neuron act = raises NF-kB expression in human neuronal cells | hit rate 1.6% among 190,000 | fold change at 12.5 µM | AID 1239 | NF-kB reporter expression; active compounds read high; in the data active = fold change above about 3.3
STAT1 act-1 = increases IFN-gamma driven STAT1 reporter signal; hit rate 2.6% among 200,000; activation (% of control), % at 5.5 µM; AID 932; NIH 3T3 STAT1-luciferase reporter, luminescence; 100% = IFN-gamma alone, no compound;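 active = activation above the screen-wide mean activation plus 3 SD, cut at about 130% in these data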;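 note: raw ratio to IFN-gamma control signal so 100% means no change and 0% no light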
STAT3 inh = reduces IL-6 driven STAT3 reporter signal | AID 862 | hit rate 0.89% among 190,000 | inhibition, % at 5.5 µM | U3A cells, IL-6 STAT3-luciferase reporter, luminescence; host cell line lacks STAT1;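 active = inhibition above the mean inhibition across all screened compounds plus 3 SD, cut at about 44% in these data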;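 note: 0% = DMSO only wells and 100% = 100 µM nifuroxazide control wells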
STAT3 act-2 = confirmation of STAT3 signaling activators | shares compounds with STAT3 act-1 | AID 1267 | potentiation (% of control), % at 5.7 µM | U3A STAT3-luciferase reporter, IL-6 potentiation, luminescence; U3A cells lack STAT1; 100 means same as IL-6 alone | hit rate 64% among 1,200;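 active = percent activation of the STAT3 luciferase reporter above a set limit taken from the earlier primary screen, cut at about 130% in these data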;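 note: 0% = background signal of medium plus substrate and 100% = median of IL-6 with DMSO wells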
NFkB act STAT3ct = activates NF-kappaB, counter-screen to STAT3 activators | hit rate 11% among 1,200 | activation (% of control), % at 5.7 µM | shares compounds with STAT3 act-1 | human cells, NF-kappaB reporter activation | AID 1309; in the data active = activation above about 120%;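 note: reporter induced by TNF-alpha stimulation; 100% = median of stimulated DMSO wells and 0% = no signal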
STAT1 act-2 = counter-screen for STAT3 activators: STAT1 activation | hit rate 13% among 1,200 | NIH 3T3 STAT1-luciferase reporter, IFN-gamma, luminescence | shares compounds with STAT3 act-1 | activation (% of control), % at 5.7 µM | AID 1318;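 active = activation above the solvent-only control well mean plus 3 SD, set per screening run, cut at about 120% in these data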;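 note: 100% = IFN-gamma with DMSO median signal so 100% means no change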
The depositor's hits bear a star; / = not tested or not shown.

SMILES	STAT1 inh	APP 5'UTR act	STAT3 act-1	NF-kB neuron act	STAT1 act-1	STAT3 inh	STAT3 act-2	NFkB act STAT3ct	STAT1 act-2
Cc1ccc(CNC(=O)c2ccc(OCC3CCCO3)cc2)cc1 (centres undefined)	-9	0	95	1.2	108	4	/	/	/
Cc1ccc(-n2nnc(-c3cc4ccccc4n3C)n2)cc1	-7	122	/	1.2	108	/	/	/	/
COc1ccc2c(c1)c1nnc(SC)nc1n2C	-27	11	160*	1.3	124	-65	171*	113	128*
Clc1ccsc1-c1ccnc(-n2cccc2)n1	-7	22	140*	1.1	105	-36	160*	108	108
Brc1cccc(CNc2nc3ccccc3n2CCN2CCOCC2)c1	10	4	97	1	90	12	/	/	/
N#CC1=C(N)Oc2cc(N)ccc2C1c1cccnc1 (centres undefined)	-10	17	101	0.85	109	2	/	/	/
COCCCNc1oc(-c2cccs2)nc1S(=O)(=O)c1ccc(C)cc1	-2	7	95	1	99	11	/	/	/
Cc1c(Cl)cccc1NC(=O)CCC(=O)NNC(=O)c1ccccc1Cl	5	-5	100	1.2	95	7	/	/	/
O=C(O)CCC(=O)Nc1nnc(C(F)(F)F)s1	2	-1	94	1.4	98	10	/	/	/
Cc1ccc(C)c(S(=O)(=O)Nc2cc(SCC(=O)O)c(O)c3ccccc23)c1	7	-23	143*	0.62	94	-56	146*	105	108
Cc1ccc(C)c(NC(=O)CSc2ccc(-c3ccco3)nn2)c1	-4	3	102	0.92	104	-7	/	/	/
O=C(CN1CCCC1)Nc1ccc(-c2nc3cc(NC(=O)CN4CCCC4)ccc3o2)cc1	-22	60	150*	0.89	121	-58	138*	130*	161*
O=C(N/N=C/c1c[nH]c2ccc(Br)cc12)c1ccc2c(c1)OCO2	-6	19	91	0.87	106	13	/	/	/
COc1ccc(N/C=C2\CCOC2=O)cc1	11	22	96	0.99	91	10	/	/	/
Cc1ccsc1-c1ccnc(-n2cccc2)n1	-5	8	146*	0.71	105	-43	128	105	102
O=C(O)/C=C/C(=O)NC1CCC(CC2CCC(NC(=O)/C=C/C(=O)O)CC2)CC1 (centres undefined)	-12	16	105	1.2	109	-3	/	/	/
CN1c2ccsc2C(O)=C(C(=S)Nc2ccc(F)c(Cl)c2)S1(=O)=O	6	-9	142*	1.2	93	-49	102	105	97
Cc1ccc(C2NC(=O)c3c(sc(C)c3C)N2)c(O)c1 (centres undefined)	-1	0	158*	1.8	101	-59	159*	106	98
CCOc1ccccc1-n1nnnc1SCc1nc2ccccc2s1	-17	36	166*	0.85	116	-70	156*	119	128*
Cc1cc(C)c2oc(-c3ccc(C)c(NC(=S)NC(=O)c4cccs4)c3)nc2c1	-8	39	165*	1.9	107	-81	147*	107	106
O=C(c1cccnc1)N1CCC(Oc2ccc(C(=O)N3CCCCO3)cc2)CC1	-2	-20	105	0.92	102	1	/	/	/
CC(C)CCNC(=O)Cc1ccccc1[N+](=O)[O-]	10	12	150*	0.92	91	-47	128	102	96
Cc1cc(C)c[n+](-c2nc([O-])sc2C=O)c1	7	6	90	0.84	94	16	/	/	/
CC(=O)Nc1ccc(N/C=C(\C=O)c2nc3ccccc3o2)cc1	3	-20	147*	1.2	98	-57	151*	94	103
O=C(Nc1nc(-c2cccs2)cs1)c1cccc(S(=O)(=O)N2CCCCCC2)c1	-19	31	140*	0.92	117	-41	133	111	125*
SMILES	STAT1 inh	APP 5'UTR act	STAT3 act-1	NF-kB neuron act	STAT1 act-1	STAT3 inh	STAT3 act-2	NFkB act STAT3ct	STAT1 act-2
O=C(Nc1nc2c(s1)COc1ccccc1-2)c1cccs1	-30	21	139*	1.2	127	-42	107	154*	136*
CCC(=O)N1CCN(c2ccccc2NC(=O)COc2ccccc2Cl)CC1	6	5	156*	0.49	95	-61	143*	106	100
Cc1nnc(NC(=O)c2oc3c(ccc4ccccc43)c2C)s1	-8	0	150*	1	107	-59	146*	106	102
Cn1c(=O)oc2cc(S(=O)(=O)NCCC(=O)N3CCc4ccccc43)ccc21	-2	-9	140*	1.1	101	-47	124	102	99
Cc1cc(C=O)c2c(c1)C=CC1(Oc3ccccc3C(=O)N1C)O2 (centres undefined)	3	-20	94	0.83	99	10	/	/	/
Cc1ccc(C(=O)C(C(=O)/C=C/c2ccccc2)=C2SCCCS2)cc1	27	-38	95	2.6	78	9	/	/	/
CC(C)CCN1CCN(Cc2cccn2-c2ccccn2)CC1CCO (centres undefined)	0	5	95	/	98	10	/	/	/
CCc1ccc(NC(=O)CN2CCc3ccccc3C2)cc1	-1	9	110	0.86	101	-11	/	/	/
Cc1c(C(=O)OCC(C)C)[nH]c2c1C(=O)CC(c1cccs1)C2 (centres undefined)	-4	-59	86	1.9	104	19	/	/	/
O=C(OCc1nc2ccccc2s1)c1ccc(Br)o1	-8	22	120	1.3	107	-20	/	/	/
COc1cc(C(C[N+](=O)[O-])c2c(C)[nH]c3ccccc23)cc(OC)c1OC (centres undefined)	14	5	142*	1	87	-48	126	98	92
CCn1nnnc1SCC(=O)Nc1ccc2c(c1)OCO2	-8	10	101	1.4	105	1	/	/	/
Cc1ccc(-c2nc3ccccc3[nH]2)cc1NC(=O)c1ccc2c(c1)OCO2	0	6	94	0.46	100	14	/	/	/
O=C(Nc1cccc([N+](=O)[O-])c1)c1ccncc1	-8	15	105	0.94	107	-3	/	/	/
NC(=O)C1CNc2ccccc2O1 (centres undefined)	-3	3	156*	1.1	102	-67	148*	105	100
